According to ChEMBL document CHEMBL1145462, “In vivo pharmacodynamic activity of the glycopeptide dalbavancin” (Antimicrob Agents Chemother, 2007):
Values after ≈ are worked out from the molar mass of the structure shown.

Experiments:
Streptococcus pneumoniae [1] = assay: Antibacterial activity against Streptococcus pneumoniae ATCC 10813 by microdilution method; assay type: functional
Procedure, shortened: (§1)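 MIC and MBC were determined by CLSI broth microdilution, in duplicate on at least two occasions. Staphylococci were grown in Mueller-Hinton broth and agar; pneumococci were plated on sheep blood agar.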

Staphylococcus aureus [2] = assay: AUC/MIC ratio of methicillin-resistant Staphylococcus aureus infected neutropenic mouse thigh infection model at 37.7 mg/kg, ip administered every 24 hrs by static effect experiment; assay type: functional; conditions: route intraperitoneal
[3] = Cmax in bacterial pathogen-infected neutropenic Swiss ICR mouse thigh infection model at 10 mg/kg, ip; assay type: ADME, organism-based; design: dose 10 mg/kg, route intraperitoneal; conditions: in vivo
Procedure, shortened: (§2)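 Thigh-infected neutropenic mice received single intraperitoneal doses (2.5, 5, 10, 20, 40, 80 mg/kg; 0.2 ml/dose). Blood was drawn by retroorbital aspiration from groups of three mice at 0.5, 1, 2, 4, 6, 24, 48, 72 and 96 h. Plasma levels were measured by microbiologic assay with Bacillus subtilis (detection limit 0.10 mg/liter). Noncompartmental analysis was used: half-life by linear least-squares regression, AUC by trapezoidal rule.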

Staphylococcus aureus [4] = assay: Antibacterial activity against Staphylococcus aureus Smith by microdilution method; assay type: functional
Procedure, shortened: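 MICs in duplicate on at least two occasions by standard CLSI broth microdilution; S. aureus grown and quantified in Mueller-Hinton broth/agar.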

Staphylococcus aureus [5] = assay: AUC/MIC ratio of Staphylococcus aureus Smith infected neutropenic mouse thigh infection model at 59 mg/kg, ip administered every 72 hrs by static effect experiment; assay type: functional; conditions: route intraperitoneal
Staphylococcus aureus [6] = assay: Antibacterial activity against methicillin-resistant Staphylococcus aureus in presence of 95% mouse serum; assay type: functional
Procedure, shortened: (§3)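 MIC determined in broth, heat-treated (100°C, 30 min) 95% mouse serum, and 95% mouse serum ultrafiltrate, using arithmetic dilutions of 0.02 mg/liter per tube. Protein binding estimated as (MIC in 95% serum − MIC in ultrafiltrate)/MIC in 95% serum.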

Streptococcus pneumoniae [7] = assay: Bactericidal activity against penicillin-susceptible Streptococcus pneumoniae ATCC 10813 infected neutropenic Swiss ICR mouse thigh infection model assessed as drug level causing 2-log reduction of bacterial count at 1.26 mg/kg, ip dosed every 36 hrs; assay type: functional; conditions: route intraperitoneal
Procedure, shortened: (§4)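 Neutropenic mice (cyclophosphamide ip 150 mg/kg day −4, 100 mg/kg day −1, then every 48 h) received 0.1 ml log-phase inoculum per thigh under halothane. Intraperitoneal dalbavancin started 2 h later and was given for 6 days at q12h, q24h, q36h or q72h, two mice per regimen. Thigh CFU were counted at 144 h. Endpoint doses relative to start-of-therapy counts came from Hill-model nonlinear regression and are expressed per 24 h.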

[8] = Half life in bacterial pathogen-infected neutropenic Swiss ICR mouse thigh infection model at 40 mg/kg, ip; assay type: ADME, organism-based; design: dose 40 mg/kg, route intraperitoneal; conditions: in vivo; procedure, shortened: as §2
Staphylococcus aureus [9] = assay: AUC/MIC ratio of Staphylococcus aureus 307109 infected neutropenic mouse thigh infection model at 37 mg/kg, ip administered every 72 hrs by 2-log killing experiment; assay type: functional; conditions: route intraperitoneal
Streptococcus pneumoniae [10] = assay: AUC/MIC ratio of Streptococcus pneumoniae ATCC 10813 infected neutropenic mouse thigh infection model at 0.77 mg/kg, ip administered every 72 hrs by 1-log killing experiment; assay type: functional; conditions: route intraperitoneal
Staphylococcus aureus [11] = assay: AUC/MBC ratio of Staphylococcus aureus 31005 infected neutropenic mouse thigh infection model at 127 mg/kg, ip administered every 72 hrs by 2-log killing experiment; assay type: functional; conditions: route intraperitoneal
Streptococcus pneumoniae [12] = assay: AUC/MIC ratio of Streptococcus pneumoniae 1199 infected neutropenic mouse thigh infection model at 0.85 mg/kg, ip administered every 72 hrs by 1-log killing experiment; assay type: functional; conditions: route intraperitoneal
Staphylococcus aureus [13] = assay: Bactericidal activity against […] Staphylococcus aureus ATCC 29213 infected neutropenic Swiss ICR mouse thigh infection model assessed as drug level causing 1-log reduction of bacterial count at 267 mg/kg, ip dosed every 24 hrs; assay type: functional; conditions: route intraperitoneal
[14] = Half life in bacterial pathogen-infected neutropenic Swiss ICR mouse thigh infection model at 10 mg/kg, ip; assay type: ADME, organism-based; design: dose 10 mg/kg, route intraperitoneal; conditions: in vivo; procedure, shortened: as §2
Streptococcus pneumoniae [15] = assay: Antibacterial activity against Streptococcus pneumoniae 1293 by microdilution method; assay type: functional; procedure, shortened: as §1
Streptococcus pneumoniae [16] = assay: AUC/MIC ratio of Streptococcus pneumoniae 1325 infected neutropenic mouse thigh infection model at 1.6 mg/kg, ip administered every 24 hrs by 1-log killing experiment; assay type: functional; conditions: route intraperitoneal
Streptococcus pneumoniae [17] = assay: Bactericidal activity against penicillin-susceptible Streptococcus pneumoniae ATCC 10813 infected neutropenic Swiss ICR mouse thigh infection model assessed as drug level causing 2-log reduction of bacterial count at 1.34 mg/kg, ip dosed every 24 hrs; assay type: functional; conditions: route intraperitoneal; procedure, shortened: as §4
Staphylococcus aureus [18] = assay: AUC/MBC ratio of Staphylococcus aureus Smith infected neutropenic mouse thigh infection model at 73.5 mg/kg, ip administered every 24 hrs by 2-log killing experiment; assay type: functional; conditions: route intraperitoneal
Staphylococcus aureus [19] = assay: AUC/MIC ratio of Staphylococcus aureus 307109 infected neutropenic mouse thigh infection model at 34 mg/kg, ip administered every 72 hrs by 1-log killing experiment; assay type: functional; conditions: route intraperitoneal
Staphylococcus aureus [20] = assay: Bactericidal activity against […] Staphylococcus aureus ATCC 29213 infected neutropenic Swiss ICR mouse thigh infection model assessed as drug level causing 2-log reduction of bacterial count at 10 mg/kg, ip dosed every 72 hrs; assay type: functional; conditions: route intraperitoneal
Streptococcus pneumoniae [21] = assay: AUC/MIC ratio of Streptococcus pneumoniae 1293 infected neutropenic mouse thigh infection model at 1.28 mg/kg, ip administered every 72 hrs by 1-log killing experiment; assay type: functional; conditions: route intraperitoneal
Staphylococcus aureus [22] = assay: AUC/MBC ratio of Staphylococcus aureus ATCC 25923 infected neutropenic mouse thigh infection model at 185 mg/kg, ip administered every 72 hrs by 1-log killing experiment; assay type: functional; conditions: route intraperitoneal
Staphylococcus aureus [23] = assay: AUC/MBC ratio of Staphylococcus aureus 31005 infected neutropenic mouse thigh infection model at 94.6 mg/kg, ip administered every 72 hrs by 1-log killing experiment; assay type: functional; conditions: route intraperitoneal
Staphylococcus aureus [24] = assay: AUC/MIC ratio of Staphylococcus aureus ATCC 25923 infected neutropenic mouse thigh infection model at 185 mg/kg, ip administered every 72 hrs by 1-log killing experiment; assay type: functional; conditions: route intraperitoneal
Staphylococcus aureus [25] = assay: AUC/MIC ratio of Staphylococcus aureus 31005 infected neutropenic mouse thigh infection model at 127 mg/kg, ip administered every 72 hrs by 2-log killing experiment; assay type: functional; conditions: route intraperitoneal
Staphylococcus aureus [26] = assay: AUC/MBC ratio of methicillin-resistant Staphylococcus aureus infected neutropenic mouse thigh infection model at 85 mg/kg, ip administered every 72 hrs by 2-log killing experiment; assay type: functional; conditions: route intraperitoneal
Staphylococcus aureus [27] = assay: AUC/MIC ratio of Staphylococcus aureus 307109 infected neutropenic mouse thigh infection model at 31 mg/kg, ip administered every 72 hrs by static effect experiment; assay type: functional; conditions: route intraperitoneal
Staphylococcus aureus [28] = assay: Antibacterial activity against Staphylococcus aureus ATCC 25923 in presence of 95% mouse serum; assay type: functional; procedure, shortened: as §3
Staphylococcus aureus [29] = assay: AUC/MBC ratio of Staphylococcus aureus ATCC 25923 infected neutropenic mouse thigh infection model at 214 mg/kg, ip administered every 72 hrs by 2-log killing experiment; assay type: functional; conditions: route intraperitoneal
Streptococcus pneumoniae [30] = assay: Antibacterial activity against Streptococcus pneumoniae 1325 by microdilution method; assay type: functional; procedure, shortened: as §1
Streptococcus pneumoniae [31] = assay: AUC/MIC ratio of Streptococcus pneumoniae 1325 infected neutropenic mouse thigh infection model at 1.73 mg/kg, ip administered every 24 hrs by 2-log killing experiment; assay type: functional; conditions: route intraperitoneal

CN[C@H]1C(=O)N[C@@H]2Cc3ccc(cc3)Oc3cc4cc(c3O[C@@H]3O[C@H](C(=O)O)[C@@H](O)[C@H](O)[C@H]3NC(=O)CCCCCCCCC(C)C)Oc3ccc(cc3Cl)[C@@H](O)[C@@H]3NC(=O)[C@H](NC(=O)[C@@H]4NC(=O)[C@@H](NC2=O)c2cc(cc(O)c2Cl)Oc2cc1ccc2O)c1ccc(O)c(c1)-c1c(O[C@H]2O[C@H](CO)[C@@H](O)[C@H](O)[C@@H]2O)cc(O)cc1[C@@H](C(=O)NCCCN(C)C)NC3=O [DALBAVANCIN]
MBC (Streptococcus pneumoniae [1]): 0.03 µg/mL (≈ 0.0165 µM) | MIC (Streptococcus pneumoniae [1]): 0.03 µg/mL (≈ 0.0165 µM) | RatioAUC/MIC (Staphylococcus aureus [2]): 374 | Cmax [3]: 34800 ng/mL | MBC (Staphylococcus aureus [4]): 0.25 µg/mL (≈ 0.138 µM) | MIC (Staphylococcus aureus [4]): 0.06 µg/mL (≈ 0.033 µM) | RatioAUC/MIC (Staphylococcus aureus [5]): 96 | MIC (Staphylococcus aureus [6]): 32 µg/mL | Activity (Streptococcus pneumoniae [7]): 1.81 | half-life [8]: 9.7 h | RatioAUC/MIC (Staphylococcus aureus [9]): 121 | RatioAUC/MIC (Streptococcus pneumoniae [10]): 1.6 | Ratio (Staphylococcus aureus [11]): 217 | RatioAUC/MIC (Streptococcus pneumoniae [12]): 12.1 | ED 1-log kill (Staphylococcus aureus [13]): 267 mg/kg/day | half-life [14]: 12.5 h | MBC (Streptococcus pneumoniae [15]): 0.004 µg/mL (≈ 0.0022 µM) | MIC (Streptococcus pneumoniae [15]): 0.004 µg/mL (≈ 0.0022 µM) | RatioAUC/MIC (Streptococcus pneumoniae [16]): 31.8 | Activity (Streptococcus pneumoniae [17]): 1.75 | Ratio (Staphylococcus aureus [18]): 173 | RatioAUC/MIC (Staphylococcus aureus [19]): 108 | Activity (Staphylococcus aureus [20]): 128 | RatioAUC/MIC (Streptococcus pneumoniae [21]): 18 | Ratio (Staphylococcus aureus [22]): 76.1 | Ratio (Staphylococcus aureus [23]): 163 | RatioAUC/MIC (Staphylococcus aureus [24]): 317 | RatioAUC/MIC (Staphylococcus aureus [25]): 364 | Ratio (Staphylococcus aureus [26]): 70 | RatioAUC/MIC (Staphylococcus aureus [27]): 94 | MIC (Staphylococcus aureus [28]): 32 µg/mL | Ratio (Staphylococcus aureus [29]): 88.1 | MBC (Streptococcus pneumoniae [30]): 0.008 µg/mL (≈ 0.0044 µM) | MIC (Streptococcus pneumoniae [30]): 0.008 µg/mL (≈ 0.0044 µM) | RatioAUC/MIC (Streptococcus pneumoniae [31]): 34.5
